Results taken from ChEMBL document CHEMBL1144594, “Synthesis and biological evaluation of 4-amino derivatives of benzimidazoquinoxaline, benzimidazoquinoline, and benzopyrazoloquinazoline as potent IKK inhibitors” (Bioorg Med Chem Lett, 2007).
Activity calls are given as the source filed them. The calls are words filed in the database; no cut-off is given here.

Key:
[1] = biological target: T1, Inhibitor of nuclear factor kappa-B kinase subunit beta (Homo sapiens, UniProt O14920); experiment: Inhibition of IKK2
T1 sequence (O14920 whole entry): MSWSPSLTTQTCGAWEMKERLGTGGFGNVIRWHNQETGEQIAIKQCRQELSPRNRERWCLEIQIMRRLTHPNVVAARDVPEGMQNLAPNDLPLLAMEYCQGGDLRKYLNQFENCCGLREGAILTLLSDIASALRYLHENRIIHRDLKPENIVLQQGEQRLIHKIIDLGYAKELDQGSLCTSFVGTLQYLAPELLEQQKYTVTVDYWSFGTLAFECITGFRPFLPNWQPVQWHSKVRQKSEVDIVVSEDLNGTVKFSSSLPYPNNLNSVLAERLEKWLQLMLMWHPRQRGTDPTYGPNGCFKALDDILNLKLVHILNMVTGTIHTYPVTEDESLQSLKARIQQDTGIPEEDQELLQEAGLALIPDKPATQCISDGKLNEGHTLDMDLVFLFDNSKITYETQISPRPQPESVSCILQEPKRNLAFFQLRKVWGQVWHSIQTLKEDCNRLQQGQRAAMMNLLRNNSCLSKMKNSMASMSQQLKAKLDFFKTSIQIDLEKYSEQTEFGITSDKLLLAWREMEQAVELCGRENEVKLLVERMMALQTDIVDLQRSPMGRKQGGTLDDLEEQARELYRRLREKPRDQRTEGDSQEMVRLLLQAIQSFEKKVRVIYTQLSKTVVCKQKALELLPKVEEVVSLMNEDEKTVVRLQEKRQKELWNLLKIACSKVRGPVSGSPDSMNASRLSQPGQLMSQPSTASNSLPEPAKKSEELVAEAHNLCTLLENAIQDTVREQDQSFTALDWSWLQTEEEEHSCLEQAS
In short: (§1)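 Enzyme (IKK-2 or IKK-1, typically 0.5 µg/mL final) added at 30 °C to 50 µg/mL GST-IκBα substrate and 20 µM ATP. Read-out is GST-IκBα phosphorylation. IC50 is from a single experiment.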

[2] = biological target: T1, Inhibitor of nuclear factor kappa-B kinase subunit beta; experiment: Inhibition of LPS-induced TNFalpha secretion in THP1 cells; type: functional, cell-based, THP-1
[3] = biological target: T2, Inhibitor of nuclear factor kappa-B kinase subunit alpha (Homo sapiens, UniProt O15111); experiment: Inhibition of IKK1; in short: as §1
T2 sequence (O15111 whole entry): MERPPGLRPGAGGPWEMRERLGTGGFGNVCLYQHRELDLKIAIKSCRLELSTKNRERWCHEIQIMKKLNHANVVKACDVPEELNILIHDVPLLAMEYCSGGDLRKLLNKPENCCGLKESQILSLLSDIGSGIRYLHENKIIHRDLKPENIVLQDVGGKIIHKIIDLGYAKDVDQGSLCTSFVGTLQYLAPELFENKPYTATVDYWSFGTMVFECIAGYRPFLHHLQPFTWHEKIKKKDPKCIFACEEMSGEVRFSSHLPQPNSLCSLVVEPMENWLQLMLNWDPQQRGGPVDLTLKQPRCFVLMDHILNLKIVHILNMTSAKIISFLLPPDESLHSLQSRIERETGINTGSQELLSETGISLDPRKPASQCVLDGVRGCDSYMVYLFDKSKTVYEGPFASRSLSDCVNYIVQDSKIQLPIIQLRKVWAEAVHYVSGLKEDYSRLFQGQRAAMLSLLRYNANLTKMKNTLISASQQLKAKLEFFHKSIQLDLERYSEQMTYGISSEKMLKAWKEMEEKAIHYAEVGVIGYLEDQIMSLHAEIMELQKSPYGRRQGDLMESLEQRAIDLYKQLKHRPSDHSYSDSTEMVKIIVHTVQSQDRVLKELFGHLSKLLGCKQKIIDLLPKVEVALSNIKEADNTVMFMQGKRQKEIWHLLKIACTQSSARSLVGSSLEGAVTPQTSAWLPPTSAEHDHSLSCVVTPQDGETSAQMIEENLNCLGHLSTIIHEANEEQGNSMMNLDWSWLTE

Homo sapiens = organism: Homo sapiens; experiment: Selectivity for human IKK2 over human IKK1
Mus musculus [4] = experiment: Reduction of LPS-induced serum TNFalpha levels in BALB/c mouse at 10 mg/kg, po relative to control; type: functional; design: scale not given: the % may be the effect or the level left
In short: (§2)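 Female BALB/c mice, 6–8 weeks old, got inhibitor in 0.2 mL aqueous solution by oral gavage. One hour later they were challenged ip with 1 µg E. coli O111:B4 LPS in 500 µL PBS. Serum was taken 90 min after challenge and TNF-α measured by EIA. Inhibition is relative to vehicle-only LPS-challenged controls.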

Mus musculus [5] = experiment: Reduction of LPS-induced serum TNFalpha levels in BALB/c mouse at 100 mg/kg, po relative to control; type: functional, organism-based; design: dose 100 mg/kg; in short: as §2
Mus musculus [6] = experiment: Reduction of LPS-induced serum TNFalpha levels in BALB/c mouse at 30 mg/kg, po relative to control; type: functional; design: scale not given: the % may be the effect or the level left; in short: as §2
[7] = biological target: T3, Tyrosine-protein kinase ITK/TSK (Homo sapiens) (UniProt Q08881); experiment: Inhibition of EMT at 50 uM
T3 sequence (whole entry): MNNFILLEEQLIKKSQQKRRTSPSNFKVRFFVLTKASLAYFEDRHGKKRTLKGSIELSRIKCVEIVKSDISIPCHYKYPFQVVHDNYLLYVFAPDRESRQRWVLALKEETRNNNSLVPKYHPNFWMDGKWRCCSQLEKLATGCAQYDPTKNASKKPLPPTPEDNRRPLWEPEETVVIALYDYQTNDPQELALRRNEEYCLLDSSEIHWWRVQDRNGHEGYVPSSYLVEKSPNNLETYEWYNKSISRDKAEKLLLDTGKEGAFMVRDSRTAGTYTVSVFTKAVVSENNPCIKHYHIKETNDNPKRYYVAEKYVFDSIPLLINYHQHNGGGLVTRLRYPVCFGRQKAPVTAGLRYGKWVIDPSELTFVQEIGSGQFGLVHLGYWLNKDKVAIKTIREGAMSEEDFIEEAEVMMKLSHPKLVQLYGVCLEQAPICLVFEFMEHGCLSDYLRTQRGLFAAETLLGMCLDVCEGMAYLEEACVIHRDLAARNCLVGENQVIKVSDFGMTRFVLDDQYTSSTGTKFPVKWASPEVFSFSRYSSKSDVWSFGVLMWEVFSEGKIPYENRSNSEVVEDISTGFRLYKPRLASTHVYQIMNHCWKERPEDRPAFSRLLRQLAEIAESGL

[8] = biological target: T4, Inhibitor of nuclear factor kappa-B kinase subunit epsilon (Homo sapiens) (UniProt Q14164); experiment: Inhibition of IKKepsilon at 50 uM
T4 sequence (whole entry): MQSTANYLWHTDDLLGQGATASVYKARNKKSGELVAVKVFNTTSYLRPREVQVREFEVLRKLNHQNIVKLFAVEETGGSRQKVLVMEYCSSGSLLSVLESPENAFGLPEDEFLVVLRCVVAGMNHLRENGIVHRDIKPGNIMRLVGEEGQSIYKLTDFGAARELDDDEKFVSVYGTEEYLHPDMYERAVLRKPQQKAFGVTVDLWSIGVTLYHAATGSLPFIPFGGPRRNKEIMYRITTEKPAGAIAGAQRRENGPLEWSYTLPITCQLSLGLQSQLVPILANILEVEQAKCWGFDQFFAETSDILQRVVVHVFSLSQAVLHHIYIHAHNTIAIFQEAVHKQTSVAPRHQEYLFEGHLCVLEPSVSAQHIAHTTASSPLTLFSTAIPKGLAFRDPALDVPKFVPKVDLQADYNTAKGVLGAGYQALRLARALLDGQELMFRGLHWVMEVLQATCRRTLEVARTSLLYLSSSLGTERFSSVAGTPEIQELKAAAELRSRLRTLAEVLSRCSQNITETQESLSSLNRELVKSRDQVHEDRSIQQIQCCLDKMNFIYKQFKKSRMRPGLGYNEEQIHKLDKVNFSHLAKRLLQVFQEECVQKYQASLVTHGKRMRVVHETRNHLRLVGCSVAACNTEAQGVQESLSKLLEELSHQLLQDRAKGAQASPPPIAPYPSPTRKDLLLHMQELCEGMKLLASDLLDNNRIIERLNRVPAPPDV

[9] = biological target: Tyrosine-protein kinase Lck (Homo sapiens) (UniProt P06239); experiment: Inhibition of LCK at 50 uM
Sequence of Tyrosine-protein kinase Lck (Homo sapiens) (P06239 2-509 limits assumed): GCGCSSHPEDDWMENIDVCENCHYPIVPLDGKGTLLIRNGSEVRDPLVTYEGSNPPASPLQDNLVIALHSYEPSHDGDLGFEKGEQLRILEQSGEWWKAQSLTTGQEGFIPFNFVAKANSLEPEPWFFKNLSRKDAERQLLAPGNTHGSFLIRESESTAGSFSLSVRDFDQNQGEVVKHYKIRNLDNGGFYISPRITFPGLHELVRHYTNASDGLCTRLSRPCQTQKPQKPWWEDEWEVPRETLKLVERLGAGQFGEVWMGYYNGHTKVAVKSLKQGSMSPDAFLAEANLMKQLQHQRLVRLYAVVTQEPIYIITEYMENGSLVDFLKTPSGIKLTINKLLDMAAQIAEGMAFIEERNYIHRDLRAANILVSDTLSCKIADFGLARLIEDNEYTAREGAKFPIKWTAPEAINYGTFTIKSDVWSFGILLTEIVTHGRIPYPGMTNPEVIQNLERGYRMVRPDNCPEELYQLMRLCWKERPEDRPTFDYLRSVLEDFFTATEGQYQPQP

| Structure (SMILES) | IC50 [1] [nM] | IC50 [2] [nM] | IC50 [3] [nM] | further results |
| --- | --- | --- | --- | --- |
| Cn1cnc2c(NCCN)nc3cc4ccccc4cc3c21 | 58 | 5900 | 1600 |  |
| CNc1nc2cc3ccccc3cc2n2c(C)cnc12 | 18 | 340 |  | Ratio IC50 (Homo sapiens): 13; Activity (Mus musculus [4]): 50% |
| CNCCNc1nc2cc3ccccc3cc2c2c(C)cnn12 | 35 | 1500 |  |  |
| Cc1ccc2nc(NCCN)c3ncc(C)n3c2c1.Cl |  |  |  | Activity (Mus musculus [5]): Active; Activity (Mus musculus [6]): 50% |
| CNc1nc2cc3ccccc3cc2c2c(C)cnn12 | 11 | 8300 |  |  |
| CNCCNc1nc2cc3ccccc3cc2n2c(C)cnc12 | 23 | 1000 | 390 | Activity [7]: inactive; Activity (Mus musculus [5]): Active; Activity [8]: inactive; Activity [9]: inactive |
| Cc1cnc2c(NCCO)nc3cc4ccccc4cc3n12 | 18 | 1400 | 870 | Ratio IC50 (Homo sapiens): 48 |
| Cc1cnc2c(NCCN3CCCCC3)nc3cc4ccccc4cc3n12 | 46 | 600 |  |  |
| CNc1nc2cc3ccccc3cc2c2c1ncn2C |  | 950 | 990 |  |
